{"source": "ChEMBL document CHEMBL4393735", "about": "“Molecular modelling, synthesis, and biological evaluations of a 3,5-disubstituted isoxazole fatty acid analogue as a PPARα-selective agonist” (Bioorg Med Chem, 2019)", "key": {"[1]": {"target": "T1, Peroxisome proliferator-activated receptor alpha (Mus musculus) (UniProt P23204)", "T1 sequence (whole entry)": "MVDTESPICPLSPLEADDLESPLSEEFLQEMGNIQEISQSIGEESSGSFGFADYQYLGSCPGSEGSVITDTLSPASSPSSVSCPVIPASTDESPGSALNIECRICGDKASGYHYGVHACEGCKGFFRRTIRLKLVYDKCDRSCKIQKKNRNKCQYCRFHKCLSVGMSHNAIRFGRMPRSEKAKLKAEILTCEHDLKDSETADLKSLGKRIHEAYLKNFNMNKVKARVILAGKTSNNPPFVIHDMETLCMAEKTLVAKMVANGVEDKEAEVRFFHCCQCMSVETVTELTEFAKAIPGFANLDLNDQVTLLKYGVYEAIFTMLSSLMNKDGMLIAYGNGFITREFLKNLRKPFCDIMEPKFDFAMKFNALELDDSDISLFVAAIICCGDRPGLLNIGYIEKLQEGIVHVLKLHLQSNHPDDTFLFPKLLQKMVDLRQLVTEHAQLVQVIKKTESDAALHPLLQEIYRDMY", "assay": "Agonist activity at PPARalpha in C57BL/6N mouse primary hepatocytes assessed as activation of Scd1 mRNA expression at 1 uM measured after 18 hrs by qRT-PCR analysis", "format": "cell-based", "method_in_brief": "(§1)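 Treatment for 18 h at 50 μM (or 1 μM for the 1 μM agents), DMSO vehicle. Harvested for qPCR. mRNA normalized to TBP by the comparative threshold method, expressed relative to DMSO control. Two biological replicates run in duplicate, mean ± SEM. Primary hepatocytes came from male C57BL/6N mice aged 7–8 weeks, isolated by portal-vein perfusion and digestion, seeded on collagen I and used on day 2. HuH-7 cells were kept in DMEM with 10% FBS and ITS.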"}, "[2]": {"target": "T1, Peroxisome proliferator-activated receptor alpha (Mus musculus)", "assay": "Agonist activity at PPARalpha in C57BL/6N mouse primary hepatocytes assessed as activation of Cpt1a mRNA expression at 1 uM measured after 18 hrs by qRT-PCR analysis", "format": "cell-based", "method_in_brief": "as §1"}, "[3]": {"target": "T2, Peroxisome proliferator-activated receptor alpha (Homo sapiens) (UniProt Q07869)", "T2 sequence (whole entry)": "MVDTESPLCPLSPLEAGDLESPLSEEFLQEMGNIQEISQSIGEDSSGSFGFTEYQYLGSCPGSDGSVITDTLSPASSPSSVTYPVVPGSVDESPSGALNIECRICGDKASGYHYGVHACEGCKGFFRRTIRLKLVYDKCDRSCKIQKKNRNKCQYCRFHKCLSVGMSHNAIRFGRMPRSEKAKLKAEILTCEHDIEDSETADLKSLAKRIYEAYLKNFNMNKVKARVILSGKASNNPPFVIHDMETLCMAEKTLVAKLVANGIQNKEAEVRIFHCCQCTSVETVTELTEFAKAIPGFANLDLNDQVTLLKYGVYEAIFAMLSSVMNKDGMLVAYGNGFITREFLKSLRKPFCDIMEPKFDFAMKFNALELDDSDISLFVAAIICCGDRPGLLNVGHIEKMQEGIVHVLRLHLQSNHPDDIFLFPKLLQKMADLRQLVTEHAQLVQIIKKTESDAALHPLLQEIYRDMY", "assay": "Agonist activity at PPARalpha in human Huh7 cells assessed as SREBF1 mRNA expression at 1 uM measured after 18 hrs by qRT-PCR analysis", "format": "cell-based", "method_in_brief": "as §1"}, "[4]": {"target": "T2, Peroxisome proliferator-activated receptor alpha (Homo sapiens)", "assay": "Agonist activity at PPARalpha in human Huh7 cells assessed as SCD1 mRNA expression at 1 uM measured after 18 hrs by qRT-PCR analysis", "format": "cell-based", "method_in_brief": "as §1"}, "[5]": {"target": "T2, Peroxisome proliferator-activated receptor alpha (Homo sapiens)", "assay": "Agonist activity at PPARalpha in human Huh7 cells assessed as PPARA mRNA expression at 1 uM measured after 18 hrs by qRT-PCR analysis", "format": "cell-based", "method_in_brief": "as §1"}, "[6]": {"target": "T2, Peroxisome proliferator-activated receptor alpha (Homo sapiens)", "assay": "Agonist activity at PPARalpha in human Huh7 cells assessed as activation of CPT1A mRNA expression at 1 uM measured after 18 hrs by qRT-PCR analysis", "format": "cell-based", "method_in_brief": "as §1"}, "[7]": {"target": "T1, Peroxisome proliferator-activated receptor alpha (Mus musculus)", "assay": "Agonist activity at PPARalpha in C57BL/6N mouse primary hepatocytes assessed as activation of Srebf1 mRNA expression at 1 uM measured after 18 hrs by qRT-PCR analysis", "format": "cell-based", "method_in_brief": "as §1"}, "[8]": {"target": "T2, Peroxisome proliferator-activated receptor alpha (Homo sapiens)", "assay": "Agonist activity at PPARalpha in human Huh7 cells assessed as PPARA mRNA expression at 50 uM measured after 18 hrs by qRT-PCR analysis", "format": "cell-based", "method_in_brief": "as §1"}, "[9]": {"target": "T2, Peroxisome proliferator-activated receptor alpha (Homo sapiens)", "assay": "Agonist activity at PPARalpha in human Huh7 cells assessed as SCD1 mRNA expression at 50 uM measured after 18 hrs by qRT-PCR analysis", "format": "cell-based", "method_in_brief": "as §1"}, "[10]": {"target": "T2, Peroxisome proliferator-activated receptor alpha (Homo sapiens)", "assay": "Agonist activity at PPARalpha in human Huh7 cells assessed as SREBF1 mRNA expression at 50 uM measured after 18 hrs by qRT-PCR analysis", "format": "cell-based", "method_in_brief": "as §1"}, "[11]": {"target": "T1, Peroxisome proliferator-activated receptor alpha (Mus musculus)", "assay": "Agonist activity at PPARalpha in C57BL/6N mouse primary hepatocytes assessed as PPARA mRNA expression at 50 uM measured after 18 hrs by qRT-PCR analysis", "format": "cell-based", "method_in_brief": "as §1"}, "[12]": {"target": "T1, Peroxisome proliferator-activated receptor alpha (Mus musculus)", "assay": "Agonist activity at PPARalpha in C57BL/6N mouse primary hepatocytes assessed as SCD1 mRNA expression at 50 uM measured after 18 hrs by qRT-PCR analysis", "format": "cell-based", "method_in_brief": "as §1"}, "[13]": {"target": "T1, Peroxisome proliferator-activated receptor alpha (Mus musculus)", "assay": "Agonist activity at PPARalpha in C57BL/6N mouse primary hepatocytes assessed as SREBF1 mRNA expression at 50 uM measured after 18 hrs by qRT-PCR analysis", "format": "cell-based", "method_in_brief": "as §1"}, "SGBS [14]": {"test_system": "SGBS", "assay": "Upregulation of PPARgamma gene expression in human preadipocyte derived from Simpson-Golabi-Behmel syndrome (SGBS) patient at 25 uM measured for 12 days by qRT-PCR analysis", "format": "functional, cell-based", "method_in_brief": "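SGBS cells grown 4 days in biotin/D-pantothenate medium, then differentiated without FBS (apo-transferrin, insulin, T3, hydrocortisol, IBMX, dexamethasone) with 25 μM compound or 0.1 % DMSO added from day 0. After 4 days, switched to maintenance medium without IBMX/dexamethasone, renewed day 8. qPCR on days 0, 4, 8, 12, normalized to TBP (comparative threshold) and to day 0. Minimum three biological replicates in duplicate, mean ± SEM.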"}, "SGBS [15]": {"test_system": "SGBS", "assay": "Upregulation of CEBPA gene expression in human preadipocyte derived from Simpson-Golabi-Behmel syndrome (SGBS) patient at 25 uM measured for 12 days by qRT-PCR analysis", "format": "functional, cell-based", "method_in_brief": "(§2)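 SGBS cells were differentiated with serum-free induction medium containing 25 μM test agent, 2 μM rosiglitazone or 0.1% DMSO from day 0. IBMX and dexamethasone were removed on day 4 and medium was renewed on day 8. RNA was taken on days 0, 4, 8 and 12 for qPCR, normalized to TBP and to day 0. At least three biological replicates in duplicate, two-way ANOVA with Bonferroni.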"}, "SGBS [16]": {"test_system": "SGBS", "assay": "Upregulation of ACSL1 gene expression in human preadipocyte derived from Simpson-Golabi-Behmel syndrome (SGBS) patient at 25 uM measured for 12 days by qRT-PCR analysis", "format": "functional, cell-based", "method_in_brief": "as §2"}, "SGBS [17]": {"test_system": "SGBS", "assay": "Upregulation of CD36 gene expression in human preadipocyte derived from Simpson-Golabi-Behmel syndrome (SGBS) patient at 25 uM measured for 12 days by qRT-PCR analysis", "format": "functional, cell-based", "method_in_brief": "as §2"}, "SGBS [18]": {"test_system": "SGBS", "assay": "Upregulation of FABP4 gene expression in human preadipocyte derived from Simpson-Golabi-Behmel syndrome (SGBS) patient at 25 uM measured for 12 days by qRT-PCR analysis", "format": "functional, cell-based", "method_in_brief": "as §2"}, "SGBS [19]": {"test_system": "SGBS", "assay": "Upregulation of PLIN1 gene expression in human preadipocyte derived from Simpson-Golabi-Behmel syndrome (SGBS) patient at 25 uM measured for 12 days by qRT-PCR analysis", "format": "functional, cell-based", "method_in_brief": "as §2"}, "SGBS [20]": {"test_system": "SGBS", "assay": "Upregulation of ADIPOQ gene expression in human preadipocyte derived from Simpson-Golabi-Behmel syndrome (SGBS) patient at 25 uM measured for 12 days by qRT-PCR analysis", "format": "functional, cell-based", "method_in_brief": "as §2"}, "SGBS [21]": {"test_system": "SGBS", "assay": "Upregulation of ANGPTL4 gene expression in human preadipocyte derived from Simpson-Golabi-Behmel syndrome (SGBS) patient at 25 uM measured for 12 days by qRT-PCR analysis", "format": "functional, cell-based", "method_in_brief": "as §2"}, "SGBS [22]": {"test_system": "SGBS", "assay": "Induction of adipocyte differentiation in human preadipocyte derived from Simpson-Golabi-Behmel syndrome (SGBS) patient assessed as lipid accumulation at 25 uM measured for 12 days by Oil red O staining based microscopic analysis", "format": "functional, cell-based", "method_in_brief": "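Differentiation of SGBS preadipocytes was started in serum-free medium with transferrin, insulin, T3, hydrocortisol, IBMX and dexamethasone, plus 25 μM test agent, 2 μM rosiglitazone or 0.1% DMSO. On day 4 medium was switched to lack IBMX and dexamethasone, and it was renewed on day 8. Cells were fixed with 4% PFA and stained with 0.3% Oil Red O on days 0, 4, 8 and 12, then photographed.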"}}, "note": "Active and inactive are the calls of the source.", "data": [{"smiles": "CC(C)(Sc1ccc(CCN(CCCCC2CCCCC2)C(=O)NC2CCCCC2)cc1)C(=O)O", "values": [{"measurement": "Activity", "setting": "[1]", "value": "Active"}, {"measurement": "Activity", "setting": "[2]", "value": "Active"}, {"measurement": "Activity", "setting": "[3]", "value": "inactive"}, {"measurement": "Activity", "setting": "[4]", "value": "inactive"}, {"measurement": "Activity", "setting": "[5]", "value": "inactive"}, {"measurement": "Activity", "setting": "[6]", "value": "Active"}, {"measurement": "Activity", "setting": "[7]", "value": "Active"}]}, {"smiles": "CCCCC/C=C/C(=O)CCCCCCCC(=O)O", "values": [{"measurement": "Activity", "setting": "[8]", "value": "inactive"}, {"measurement": "Activity", "setting": "[9]", "value": "inactive"}, {"measurement": "Activity", "setting": "[10]", "value": "inactive"}, {"measurement": "Activity", "setting": "[11]", "value": "Active"}, {"measurement": "Activity", "setting": "[12]", "value": "inactive"}, {"measurement": "Activity", "setting": "[13]", "value": "inactive"}, {"measurement": "Activity", "setting": "SGBS [14]", "value": "Active"}, {"measurement": "Activity", "setting": "SGBS [15]", "value": "Active"}, {"measurement": "Activity", "setting": "SGBS [16]", "value": "Active"}, {"measurement": "Activity", "setting": "SGBS [17]", "value": "Active"}, {"measurement": "Activity", "setting": "SGBS [18]", "value": "Active"}, {"measurement": "Activity", "setting": "SGBS [19]", "value": "Active"}, {"measurement": "Activity", "setting": "SGBS [20]", "value": "Active"}, {"measurement": "Activity", "setting": "SGBS [21]", "value": "Active"}, {"measurement": "Activity", "setting": "SGBS [22]", "value": "Active"}]}]}
